The source made the active and inactive calls. The calls are words filed in the database; no cut-off is given here.

Experiment [1] in a line: Increase in mineralization in mouse Calvarial cells assessed as mineralized nodule formation at 10 nM after 21 days using alizarin red-S staining by spectrophotometry relative to untreated-control. It is filed as functional, Calvarial cell.
The nature of experiment [2]: Increase in osteoblastogenesis in mouse Calvarial cells assessed as increase in Runx-2 gene expression at 10 nM by quantitative RT-PCR method relative to untreated-control. The experiment is classed as functional, Calvarial cell. Summed up:
(§1)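 Transcripts of Runx-2, BMP-2 and COL-1 in primary mouse calvarial osteoblasts after compound treatment measured by qPCR, with GAPDH as internal control. Results expressed as fold change over untreated cells.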

Experiment [3] is described as follows: Increase in osteoblastogenesis in mouse Calvarial cells assessed as increase in BMP-2 gene expression at 10 nM by quantitative RT-PCR method relative to untreated-control. It is filed as functional, Calvarial cell. In a few lines:
as §1

Experiment [4] deals with Calvarial cell. In words: Induction of osteoblast differentiation in mouse Calvarial cells assessed as increase in alkaline phosphatase activity at 10 nM after 48 hrs by spectrophotometry relative to control. The experiment is classed as functional, cell-based. Summed up: (§2)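 Neonatal mouse calvarial osteoblasts trypsinized at 70–80% confluence, 2 × 10³ cells/well, treated 48 h in differentiation medium (α-MEM, 10% FCS, 10 mM β-glycerophosphate, ascorbic acid), 1 pM to 1 µM. Cells PBS-washed, freeze-thawed (−80 °C then 37 °C, 30 min each). ALP measured with p-nitrophenylphosphate at 405 nm. Mean ± S.D. of three independent experiments versus untreated control.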

A short description of experiment [5]: Increase in mineralization in mouse Calvarial cells assessed as mineralized nodule formation at 100 pM after 21 days using alizarin red-S staining by spectrophotometry relative to untreated-control. It is filed as functional, Calvarial cell.
Experiment [6] is described as follows: Increase in osteoblastogenesis in mouse Calvarial cells assessed as increase in Runx-2 gene expression at 100 pM by quantitative RT-PCR method relative to untreated-control. It is filed as functional, Calvarial cell. In a few lines:
as §1

A short description of experiment [7]: Increase in osteoblastogenesis in mouse Calvarial cells assessed as increase in COL1 gene expression at 100 pM by quantitative RT-PCR method relative to untreated-control. The experiment is classed as functional, Calvarial cell. Summed up: as §1
The subject of experiment [8] is Calvarial cell. In words: Induction of osteoblast differentiation in mouse Calvarial cells assessed as increase in alkaline phosphatase activity at 100 pM to 1 uM after 48 hrs by spectrophotometry relative to control. The experiment is classed as functional, cell-based. Summed up:
as §2

Experiment [9] is described as follows: Increase in osteoblastogenesis in mouse Calvarial cells assessed as increase in BMP-2 gene expression at 100 pM by quantitative RT-PCR method relative to untreated-control. The experiment is classed as functional, Calvarial cell. In a few lines:
as §1

A short description of experiment [10]: Increase in mineralization in mouse Calvarial cells assessed as mineralized nodule formation at 1 uM after 21 days using alizarin red-S staining by spectrophotometry relative to untreated-control. It is filed as functional, Calvarial cell.
In experiment [11] the test system is Calvarial cell. In words: Induction of osteoblast differentiation in mouse Calvarial cells assessed as increase in alkaline phosphatase activity at 10 nM to 1 uM after 48 hrs by spectrophotometry relative to control. It is filed as functional, cell-based. Summed up:
as §2

Experiment [12] can be described thus: Increase in osteoblastogenesis in mouse Calvarial cells assessed as increase in BMP-2 gene expression at 1 uM by quantitative RT-PCR method relative to untreated-control. It is filed as functional, Calvarial cell. Summed up:
as §1

Experiment [13] deals with Calvarial cell. As to the kind of experiment: Induction of osteoblast differentiation in mouse Calvarial cells assessed as increase in alkaline phosphatase activity at 1 to 100 pM after 48 hrs by spectrophotometry relative to control. The experiment is classed as functional, cell-based. In a few lines: as §2
Experiment [14] can be described thus: Increase in mineralization in mouse Calvarial cells assessed as mineralized nodule formation at 1 pM after 21 days using alizarin red-S staining by spectrophotometry relative to untreated-control. It is filed as functional, Calvarial cell.

For `CCOC(=O)c1c(C)nc2c(c1-c1cc(C(C)CC)c3oc(=O)c(C(=O)OC)cc3c1)C(=O)CCC2` (centres undefined), the “fold change (FC)” value in experiment [1] was determined as 3; in experiment [2] it was 5.2; in experiment [3] it was 4.8. Further, the outcome in the experiment with Calvarial cell [4] was Active.
As for `CCOC(=O)c1cc2cc(-c3c(C(=O)OC)c(C)nc4c3C(=O)CCC4)cc(C(C)CC)c2oc1=O` (centres undefined), the “fold change (FC)” value in experiment [5] is given as 3.5; in [6], 5; in experiment [7] it was 3.1; in experiment [9] it was 2.4. Further, in the experiment with Calvarial cell [8], the result was Active.
On to `CCOC(=O)c1c(C)nc(C)c(C(=O)OCC)c1-c1cc(C)c2oc(=O)c(C(=O)OC)cc2c1`, for which the figures for the “fold change (FC)” value in experiment [10] and in experiment [12] were 2 and 2.5, respectively. In the experiment on Calvarial cell [11], the result was Active.
With `CCOC(=O)c1c(C)nc2c(c1-c1cc(C(C)CC)c3oc(=O)c(C(=O)OCC)cc3c1)C(=O)CC(C)(C)C2` (centres undefined), the outcome with Calvarial cell [13] was Active. For the same compound, the “fold change (FC)” value in [14] is given as 2.

Values taken from ChEMBL document CHEMBL3085660, “Synthesis and evaluation of new coumarin-pyridine hybrids with promising anti-osteoporotic activities” (Eur J Med Chem, 2013).
